The values that follow come from article PMC4481138 (Nuclear medicine and biology, 2015).

Series [1] in a line: Paired-label biodistribution in normal mice. In kind it is in vivo, Balb/c mice. The conditions noted are these: for heart uptake after DMI pretreatment: DMI 10 mg per kg i.p. 30 min before tracer; for heart uptake after DMI pretreatment as percent of controls: experiment [^18F]FPOBBG / [^125I]MIBG. The method, boiled down:
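Balb/c mice received the radiotracer pair in 100 μL PBS via tail vein: 185 kBq radioiodinated reference plus 296 kBq 18F test compound. Groups of 5 were killed by isoflurane overdose at 1, 2 and 4 h. Organs and blood were blot-dried, weighed and dual-channel gamma counted, giving %ID/g. For blocking, DMI 10 mg per kg i.p. was given 30 min pre-tracer, with sacrifice 1 h later. Co-administered agents were compared by paired 2-tailed t-test.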

Series [2] has as its system three NET-expressing cell lines (SK-N-SH, UVW-NAT, SK-N-BE(2c)). In kind it is cell-based, human. The conditions noted are these: 2 and 4 h, specific uptake (Figure 3). The method, boiled down: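 NET-expressing human cells (SK-N-SH, SK-N-BE(2c), NET-transfected UVW glioma) were plated at 5 × 10^5 per well and cultured overnight at 37°C, 5% CO2. They were washed, given fresh medium and incubated with the radioiodine pair (about 3.7 kBq each) at 37°C for 2 and 4 h, with or without desipramine. After cold PBS washes, cells were lysed with 1 N NaOH at 37°C, 10 min twice. Dual-label gamma counting gave cell-associated fraction of total radioactivity.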

Series [3] has as its target norepinephrine transporter (NET) (Bos taurus, UniProt P51143). In kind it is cell-based, human. To be noted: read-out: IC50, competitive inhibition of [^125I]MIBG uptake; UVW-NAT cells, 2 h at 37 °C, unlabeled compound 10^−9 to 10^−3 M. In outline:
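UVW-NAT cells (NET-transfected human glioma; MEM, 10% FCS, 1 g/L geneticin) seeded at 8 × 10^4/well and held overnight at 37 °C. After cold-PBS washes, fresh medium, [125I]MIBG (3.7 kBq) and unlabeled competitor (10−9 to 10−3 M final) were added for 2 h at 37 °C. Cells were washed, lysed in 1 N NaOH and gamma-counted with supernatants and input standards. IC50 came from nonlinear regression of uptake versus concentration.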

In another series the test system is UVW-NAT cells. To be noted: cited from earlier work.
The next series concerns SK-N-SH cells. The conditions noted are these: cited from earlier work.
For series [4], the system named is SK-N-SH human neuroblastoma cells. The series can be described thus: Paired-label uptake by NET-expressing tumor cells. In kind it is cell-based. The conditions noted are these: 2 h, 37 °C, absence of inhibitor, paired-label [^18F]FPOIBG / [^125I]MIBG. In outline: (§1)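 Cells were seeded at 5 × 10^5/well and held overnight at 37 °C, 5% CO2 (SK-N-SH: RPMI 1640 + FCS; SK-N-BE(2c): DMEM, 15% FCS; UVW-NAT: MEM, 10% FCS, 1 g/L geneticin), then PBS-washed into fresh medium. Tracers were co-incubated 2 h at 37 °C (~3.7 kBq radioiodinated, 18.5 kBq 18F). Parallel desipramine wells gave non-specific uptake. NaOH lysates and supernatants were dual-label gamma-counted and reported as % input dose.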

Series [5] has as its system SK-N-BE(2c) human neuroblastoma cells. The series can be described thus: Paired-label uptake by NET-expressing tumor cells. In kind it is cell-based. The conditions noted are these: SK-N-BE(2c) cells, 2 h, 37 °C, absence of inhibitor, paired-label [^18F]FPOIBG / [^125I]MIBG. In outline: as §1
Series [6] relates to UVW human glioma cells transfected to express NET (UVW-NAT). The series can be described thus: Paired-label uptake by NET-expressing tumor cells. In kind it is cell-based. The conditions noted are these: 2 h, 37 °C, absence of inhibitor, paired-label [^18F]FPOIBG / [^125I]MIBG. In outline:
as §1

The conditions of series [7]: cited from earlier work.
For series [8], the system named is PC-12 rat pheochromocytoma xenografts. To be noted: 8 h, single label format, PC-12 xenograft mice; cited from earlier work.
Setting [9] is: i.v., 1 h, no DMI (controls), paired-label.
Setting [10] is: i.v., 2 h, paired-label [^18F]FPOBBG / [^125I]MIBG.
[11] abbreviates: i.v., 4 h, paired-label [^18F]FPOBBG / [^125I]MIBG.

Molecules are shown by their SMILES.

Sequence of norepinephrine transporter (NET) (P51143 whole entry): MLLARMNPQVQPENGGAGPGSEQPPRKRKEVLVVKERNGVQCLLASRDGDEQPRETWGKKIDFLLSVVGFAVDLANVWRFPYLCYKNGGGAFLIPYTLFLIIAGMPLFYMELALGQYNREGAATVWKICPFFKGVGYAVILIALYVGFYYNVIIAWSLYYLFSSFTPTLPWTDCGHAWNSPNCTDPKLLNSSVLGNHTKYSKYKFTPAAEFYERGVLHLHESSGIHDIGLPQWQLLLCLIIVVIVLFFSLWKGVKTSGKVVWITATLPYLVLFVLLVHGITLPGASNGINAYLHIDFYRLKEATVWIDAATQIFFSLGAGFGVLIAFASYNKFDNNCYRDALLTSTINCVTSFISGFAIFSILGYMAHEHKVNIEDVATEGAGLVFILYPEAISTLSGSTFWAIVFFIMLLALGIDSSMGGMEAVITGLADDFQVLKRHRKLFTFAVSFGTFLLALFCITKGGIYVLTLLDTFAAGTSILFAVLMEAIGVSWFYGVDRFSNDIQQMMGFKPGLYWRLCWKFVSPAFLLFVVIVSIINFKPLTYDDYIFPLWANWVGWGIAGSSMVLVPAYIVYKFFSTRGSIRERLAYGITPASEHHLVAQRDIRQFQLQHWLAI

For `N=C(N)NCc1ccc(OCCCF)c([125I])c1` [[^125I]FPOIBG, 4-(3-Fluoropropoxy)-3-[^125I]iodobenzylguanidine], in series [1], the “hepatic (liver) uptake compared with co-injected radioiodinated MIBG” value is on record as “lower liver uptake”. In addition, in [1] (1 h), the “heart uptake after DMI pretreatment” value amounted to 17.8 ± 1.8 % ID/g. Besides, the “thyroid uptake (indicator of deiodination)” value in series [1] (compared with [^131I]MIBG) was “relatively low”. Moreover, the “heart uptake as percent of that of [^131I]MIBG” value in [1] (i.v., 1–4 h, paired-label) was 41–61%. The “uptake as percent of [^131I]MIBG” value in [2] was 31–53%.

As usually defined, the IC50 is the concentration needed to halve the response being measured. As for `N=C(N)NCc1cccc(I)c1` [MIBG, meta-iodobenzylguanidine], the IC50 in [3] stood at 1.5 ± 1.1 µM.

Turning to `N=C(N)NCc1cccc([131I])c1` [MIBG, meta-iodobenzylguanidine], the “uptake in UVW-NAT cells compared to that in SK-N-BE(2c)” value in the series on UVW-NAT cells was “two-fold higher”.

Consider `N=C(N)NCc1ccc(OCCCF)c(I)c1` [FPOIBG, 4-(3-Fluoropropoxy)-3-iodobenzylguanidine], for which the IC50 in [3] amounted to 20 ± 0.1 µM.

Turning to `N=C(N)NCc1ccc([18F])c(I)c1` [[^18F]FIBG, 4-[^18F]fluoro-3-iodobenzylguanidine], the “uptake in SK-N-SH cells, higher than that of co-incubated n.c.a. [^125I]MIBG” value in the series on SK-N-SH cells is on record as “about 15%”.

Consider `N=C(N)NCc1ccc(OCCC[18F])c(I)c1` [[^18F]FPOIBG, 4-(3-[^18F]Fluoropropoxy)-3-iodobenzylguanidine], for which the results for the “uptake (cell-associated radioactivity as percentage of input dose)” value in [4], in series [5] and in [6] were 10.2 ± 1.5%, 13.3 ± 2.5% and 39.6 ± 13.4%, respectively. The “heart uptake after DMI pretreatment” value in [1] (1 h) is 13.2 ± 3.3 % ID/g. Moreover, the “bone uptake relative to that of [^18F]FPOBBG” value in series [1] (4 h, indicator of defluorination) is “about 4 fold”. Further, the “myocardial uptake as percent of that of [^125I]MIBG” value in series [1] (i.v., three time points (1, 2, 4 h), paired-label) is listed as 72–74%.

With `NC(N)=NCc1cccc([125I])c1` [[^125I]MIBG], the entries for the “uptake (cell-associated radioactivity as percentage of input dose)” value in series [4], in [5] and in series [6] were 57.3 ± 8.1%, 66.3 ± 3.6% and 82.7 ± 8.9%, respectively. The “heart uptake after DMI pretreatment as percent of controls” value in series [1] (1 h) was 69%. Moreover, in [1] (1 h, experiment with co-injected [^18F]FPOIBG), the “heart uptake after DMI pretreatment as percent of control values” is reported as 57%. In addition, the heart uptake in [1] (setting [9]) is 18.7 ± 7.7 % ID/g; in [1] (setting [10]), 16.1 ± 1.4 % ID/g; in [1] (setting [11]), 10.2 ± 0.9 % ID/g. Further, in series [7], the “reduction of myocardial uptake by DMI pretreatment” value is given as 42 ± 4%.

In the case of `NC(N)=NCc1cccc([76Br])c1` [[^76Br]MBBG, ^76Br-meta-bromobenzylguanidine], the “uptake in both tumor and heart relative to [^123I]MIBG” value in series [8] is “about 4 fold”. In series [7], the “reduction of myocardial uptake by DMI pretreatment” value is 64 ± 3%.

On to `N=C(N)NCc1ccc(OCCC[18F])c(Br)c1` [[^18F]FPOBBG, 4-(3-[^18F]Fluoropropoxy)-3-bromobenzylguanidine], for which the “heart uptake after DMI pretreatment as percent of controls” value in [1] (1 h) turned out to be 73%. Also, the heart uptake in [1] (setting [9]) is 21.1 ± 5.6 % ID/g; in [1] (setting [10]), 20.1 ± 2.4 % ID/g; in series [1] (setting [11]), 16.5 ± 2.3 % ID/g.

For `N=C(N)NCc1ccc(OCCCF)c(Br)c1` [FPOBBG, 4-(3-Fluoropropoxy)-3-bromobenzylguanidine], in series [3], the IC50 stood at 11 ± 2.9 µM.

As for `N=C(N)NCc1cccc([131I])c1` [[^131I]MIBG], the “reduction of heart uptake by DMI” value in [1] (1 h, experiment with co-injected [^125I]FPOIBG) amounted to 51%.
